INS promoter act – TRM-6 insulin promoter activation. TRM-6 cells, insulin promoter eGFP reporter, imaging; plate-scaled: unstimulated 0, stimulated control 100. 130,000 compounds, 0.81% hits. activation, % at 2 µM;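 active means activation at 2 µM above a set limit, confirmed on inspection of the cell images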;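 further: share of cells whose green reporter signal exceeds an intensity cutoff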
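material = TRM-6 human fetal islet cells, insulin promoter–eGFP reporter | input = 1,000 TRM-6 cells seeded per well | benchmarks = stimulated versus unstimulated wells as plate controls | measured by = automated fluorescence imaging of paraformaldehyde-fixed, Hoechst-counterstained cells, green channel | schedule = compound exposure 48 h, 37 °C | reagent = tamoxifen at 0.75 µM added at seeding for reporter induction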
Active calls of the source: *; [ ] = dose if it differs, or a comment. This is one part of a sample in which hits are shown more often than they occur.

SMILES	INS promoter act
CC(=O)c1c(C)[nH]c(C(=O)OCc2ccccc2F)c1C	-9.1
Cc1c(N2C(=O)/C(=C\c3ccc(N(C)C)cc3)N(C)C2=S)c(=O)n(-c2ccccc2)n1C	139.3
NC(=O)C1(N2CCCCC2)CCN(Cc2ccccc2Cl)CC1	456.3*
Nc1nc(SCC(=O)Nc2ccc(Br)cc2F)n[nH]1	-75.0
Clc1ccc(CNc2nc(CN3CCOCC3)nc3scc(-c4ccccc4)c23)cc1	-6.7
COCCCNC(=S)NNC(=O)c1ccccn1	0.0
CC12CCC(C(=O)Nc3ccccc3N3CCOCC3)(CC1=O)C2(C)C (configuration not stated)	8.3
Cc1ccc2c(c1)c1c(n2CC(O)Cn2nc(C)c(Br)c2C)CCCC1 (configuration not stated)	83.3*
O=C(COc1ccccc1)N1CCc2ccccc21	-2.0
c1ccc(-c2cc(-c3ccccc3)n3ncnc3n2)cc1	-69.2
CN(CC(=O)Nc1ccc(F)cc1)C(=O)COc1ccc(C(=O)c2ccccc2)cc1	0.0
O=C1/C(=C/c2ccco2)CCC1C1CCCC1 (configuration not stated)	-7.1
O=C(NCc1cccnc1)c1noc2c1CCCC2	3.1
NC(=O)C1(N2CCCCC2)CCN(CC(=O)Nc2ccccc2-c2ccccc2)CC1	105.9
COc1ccc(/C=N/n2c(N)nc3ccccc32)cc1OC	-75.0
COC(=O)COc1ccc(S(=O)(=O)Nc2ccc3c(c2)OCO3)cc1Cl	227.6
CN(C)c1cccc(C(=O)Nc2ccc(N3CCOCC3)cc2)c1	5.4
COc1ccc(N(C(=O)Cn2nnc3ccccc32)C(C(=O)NC(C)(C)C)c2ccc(OC)c(O)c2)cc1 (configuration not stated)	-7.1
COc1ccc(C)cc1NC(=O)C(c1ccccc1)N1CCNC(=O)C1 (configuration not stated)	9.1
COC(=O)C1=C(C)N(Cc2ccco2)C(=O)N[C@H]1c1cccc(C(F)(F)F)c1	-4.5
CC(NC(=O)C1CCN(S(=O)(=O)c2cnc[nH]2)CC1)c1ccccc1 (configuration not stated)	0.0
Cc1cc(Cl)cc(Cl)c1OCCOCCN(C)C	128.6
O=C1Nc2ccccc2/C1=N\c1sc2c(c1C(=O)Nc1ccccc1)CCCC2	118.8
CCS(=O)(=O)c1ccc2oc(SCC(=O)NC3CCCC(C)C3C)nc2c1 (configuration not stated)	92.9*
CC(C)c1ccc(/C=N/NC(=O)c2cccc(Cl)c2)cc1	516.7*
SMILES	INS promoter act
CC(C)CCN1CCN(CC(c2ccccc2)c2ccccc2)CC1CCO (configuration not stated)	8.3
CC(NC(=O)c1ccc(-c2cc(C(F)(F)F)ccc2Cl)o1)c1ccccc1 (configuration not stated)	-8.3
Cc1cc(C)nc(SCC(=O)n2c3c(c4ccccc42)CCCC3)n1	-7.7
COc1cc(OC)cc(C(=O)OCc2cc3ccccc3[nH]c2=O)c1	-71.4
CCN1c2ccccc2NC2C1C(C(C)=O)C(=O)N2c1ccc(Cl)cc1 (configuration not stated)	133.3*
CCN(CC)C(=O)C(=O)c1cn(CC(=O)N2CCc3ccccc3C2)c2ccccc12	145.5
COc1cc(NC(=S)NCc2ccc(S(N)(=O)=O)cc2)c(OC)cc1Cl	9.4
C#CCN1C(=O)S/C(=C/C=C/c2ccc(N(C)C)cc2)C1=O	270.4*
CCNC(=O)NC(=O)CN(C)c1ccccc1	-9.1
COc1ccc(-c2cc(C(F)(F)F)nc(SCCC(=O)N3CCOCC3)n2)cc1	8.1
CCN1CCCc2cc(CN(CCN3CCOCC3)C(=S)Nc3ccccc3C)ccc21	-8.3
Fc1ccc(-c2cc(C(F)(F)F)n3ncnc3n2)cc1	235.3*
Cc1cccc(N(C(=O)c2csnn2)C(C(=O)NC(C)(C)C)c2cccs2)c1 (configuration not stated)	6.7
Cc1nn(C(C)c2n[nH]c(=S)n2-c2cccc(Cl)c2)c(C)c1[N+](=O)[O-] (configuration not stated)	200.0
Cc1ccc(NC(=S)Nc2ccc(C(C)C)cc2)cc1S(=O)(=O)N1CCCCCC1	-7.1
C=CCn1c(SCC(=O)Nc2ccc(C(=O)OC(C)C)cc2)nnc1-c1cccs1	0.0
Cc1ccc(OCCOCCOc2cccc3cccnc23)c(Br)c1	8.3
Cc1cc(C)n(CCc2nc(-c3ccc(-c4ccccc4)cc3)cs2)n1	6.7
O=C(CSc1ncc(-c2ccccc2)n1-c1ccccc1)NCc1ccco1	2.7
CC(=O)Nc1c(C(=O)c2ccccc2)oc2ccccc12	-71.4
O=C1C2C(C(=O)N1/N=C/c1ccc(N3CCCCC3)o1)C1C=CC2C12CC2 (configuration not stated)	182.4
CC(C)(C)NC(=O)CSc1nnc(-c2ccncc2)o1	191.7
